Data published in article PMC7271596 (Haematologica, 2019).

Tests used:
[1] = tested on: SKM1, K562, KG1a, THP-1, and HL60 cell lines; assay: Apoptosis, Annexin V-positive cells at day 3, five cell lines; format: cell-based, human; conditions: IC10 APR alone, day 3, cell lines tested
How it was run: (§1)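 Human myeloid lines in RPMI 1640 with 10% FBS, 1% penicillin/streptomycin and 1% GlutaMAX. Log-phase cells seeded at 2x10^5/mL. Drugs added once at day 0: IC10 APR, IC50 AZA, or both at these concentrations. Annexin V-positive cells scored at day 3. Results given as means ± SD; Mann-Whitney test, two-sided.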

[2] = tested on: SKM1 cells; assay: Cell cycle distribution 24 hours after treatment; format: cell-based, human; conditions: SKM1, 24 hours after exposure, IC10 APR with or without IC50 AZA
[3] = tested on: SKM1, K562, KG1a, THP-1, and HL60 cell lines; assay: Cytotoxicity; format: cell-based, human; conditions: all of the cell lines tested (SKM1, K562, KG1a, THP-1, HL60)
[4] = tested on: SKM1 cell line; assay: Transcriptomic analysis; format: cell-based, human; conditions: IC10 APR vs untreated SKM1 cells, GSEA
[5] = tested on: primary cells from MDS/AML patients; assay: Clonogenic assay in semi-solid medium; format: cell-based, human; conditions: 14 days, 34 MDS/AML patient samples
[6] = tested on: SKM1 cells; assay: Cytotoxicity; format: cell-based, human
[7] = tested on: SKM1, K562, KG1a, THP-1, and HL60 cell lines; assay: Cell cycle distribution 24 hours after treatment, five cell lines; format: cell-based, human; conditions: IC10 APR alone, various cell lines tested
[8] = tested on: HL60 cells; assay: Cytotoxicity; format: cell-based; conditions: Homo sapiens, HL-60, 72 h, read-out: IC50 (proliferation)
[9] = tested on: SKM1 cells; assay: Apoptosis, Annexin V-positive cells at day 3; format: cell-based, human; conditions: SKM1, day 3, IC10 APR and/or IC50 AZA
How it was run: as §1

Molecule | induction of apoptosis [1] | cells in G0/G1 phase [2] [%] | 50% inhibitory concentrations (IC50), cell proliferation [3] | ROS-induced genes NES ([4]; 18 hours) | early apoptotic program NES [4] | p53 pathway Normalized Enrichment Score (NES) [4] | reduction of myeloid and erythroid colony growth [5] | IC50 fold lower for the SKM1 cell line compared to the other AML lines ([6]; SKM1 vs K562, KG1a, THP-1, HL60) | effect on cell cycle distribution [7] | IC50 [8] [nM] | apoptotic cells (Annexin V-positive) [9] [%] | IC50 ([6]; Homo sapiens, SKM-1, 72 h, read-out: IC50 (proliferation)) [nM] | effect on SKM1 cell proliferation ([6]; FLT3-L on its own, 0.1 to 100 ng/mL)
COCC1(CO)C(=O)C2CCN1CC2 (centres unmarked) [APR, PRIMA-1^Met] | did not induce apoptosis | 62 | in the micromolar range | 1.2 | 1.1 | 1.2 | approximately 60% | at least 2 fold | did not affect the cell cycle distribution |  |  |  | 
Nc1ncn([C@@H]2O[C@H](CO)[C@@H](O)[C@H]2O)c(=O)n1 [AZA, 5-azacitidine] |  |  |  |  |  |  | 30% |  |  | 4500 | 19 | 540 | 
FLT3-L: FLT3 ligand from PeproTech (protein, UniProt P49771 27-235, looked up) Fms-related tyrosine kinase 3 …: TQDCSFQHSPISSDFAVKIRELSDYLLQDYPVTVASNLQDEELCGGLWRLVLAQRWMERLKTVAGSKMQGLLERVNTEIHFVTKCAFQPPPSCLRFVQTNISRLLQETSEQLVALKPWITRQNFSRCLELQCQPDSSTLPPPWSPRPLEATAPTAPQPPLLLLLLLPVGLLLLAAAWCLHWQRTRRRTPRPGEQVPPVPSPQDLLLVEH |  |  |  |  |  |  |  |  |  |  |  |  | did not affect SKM1 cell proliferation
